# Assay results gathered from unrelated publications.
# Compare with care: the assays were run in different laboratories.
Compound,system,setting,quantity,value
COc1ccc([C@@H](O)c2cc(-c3ncnc4cc(N5CCOCC5)ccc34)c(F)cc2Cl)nn1,"human, plasma","oral, 200 mg, single dose, patients",Tmax,2.02 h
NS(=O)(=O)OC[C@@H]1C[C@@H](n2ccc3c(N[C@H]4CCc5ccccc54)ncnc32)C[C@@H]1O,"human, plasma","intravenous, 25 mg/m², patients",Tmax,1.04 h
O=C1c2ccncc2C(=O)c2c1[nH]c1ccccc21,"rat, plasma","intravenous, 1 mg/kg, single dose",MRT,2.4 h
C[C@H]1[C@@H](O)O[C@@H]2O[C@@]3(C)CC[C@H]4[C@H](C)CC[C@@H]1[C@@]24OO3,"Sprague-Dawley rat, plasma","oral, 10 mg/kg",MRT(0-t),2.93 h
COc1ccc([C@@H]2Sc3ccccc3N(CCN(C)C)C(=O)[C@@H]2OC(C)=O)cc1,"Sprague-Dawley rat, hepatocytes","2 µM, 4 h, pH 7.4",fraction unbound,0.89
CN1CC[C@@H](c2c(O)cc(O)c3c(=O)cc(-c4ccc(C(F)(F)F)cc4Cl)oc23)[C@@H]1CO,"human, plasma","oral, 100 mg, patients",Tmax,3.9 h
Cn1cc(Nc2nc(N)nc(-c3cccc(-n4ccc5cc(C6CC6)cc(F)c5c4=O)c3CO)n2)cn1,"human, plasma","oral, 300 mg, single dose, fasted, suspension",Tmax,2.52 h
N#C[C@@]12C[C@@H]1[C@@H](n1cnc3c(N[C@@H](C4CCC4)C4CC4)nc(I)nc31)[C@H](O)[C@@H]2O,"male Wistar rat, plasma","oral, 1 mg/kg",MRT(0-t),1.59 h
O=C1CC[C@H](N2Cc3cc(N4CCN(CC5CCN(c6ccc([C@@H]7c8ccc(O)cc8CC[C@@H]7c7ccccc7)cc6)CC5)CC4)ccc3C2=O)C(=O)N1,"female Sprague-Dawley rat, plasma","oral, 20 mg/kg, fed",MRT(0-inf),12 h
CC(C)NCC(O)COc1cccc2ccccc12 (stereo not shown),"Sprague-Dawley rat, hepatocytes","2 µM, 4 h, pH 7.4",fraction unbound,0.88
